Experimental data published in PubChem BioAssay AID2465 (Broad Institute, 2010).
“And” between values parts separate entries of the source, which are not always exact repeats. Equal values may be shown once. Fewer than 10 of roughly 24,000 compounds were called active. No stated cut-off is given here; in the data, active means caspase activation above about 5.9%; inconclusive means no clear call, values can overlap the other calls; inactive means below about 2.2%. These entries were drawn from the full list.

Assay: A1 inhibitors via caspase activation, primary screen, cell-based, luminescence, HTS, two replicates (AID 2465)
Details: MEF A1-2A-BIM cells, caspase-Glo luminescence, 3 h; active compounds read high; percent of clofoctol response, DMSO zero; concentration not given here
In short: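 Test system – A1-2A-BIM-expressing MEF cells · Input – 2500 cells/well · Medium – RPMI-1640 growth medium with 10% FBS · Compound dosing – 50 nL pinned compound · Timing – 3 h compound exposure at 37 °C · Technique – Caspase-Glo luminescence (DEVD substrate) · Evaluation – Caspase-3/7 activity from luminescence increase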

Caspase activation, inactive:
COc1ccc(S(=O)(=O)Nc2ccc3c(c2)C(=O)N([C@@H](C)CO)C[C@H](C)[C@H](CN(C)S(=O)(=O)c2c(C)noc2C)OCCCC[C@@H](C)O3)cc1 0.0111%
C[C@@H]1CCCCO[C@@H](CN(C)C(=O)NC2CCCCC2)[C@H](C)CN([C@H](C)CO)C(=O)c2cc(NC(=O)c3ccccc3)ccc2O1 0.223%
C[C@H]1CN([C@@H](C)CO)C(=O)c2cccc(NS(=O)(=O)c3ccc(Cl)cc3)c2O[C@@H]1CN(C)Cc1ccc(Oc2ccccc2)cc1 1%
C[C@H](CO)N1C[C@H](C)[C@H](CN(C)Cc2ccc(C(=O)O)cc2)Oc2ccc(NS(=O)(=O)c3cn(C)cn3)cc2CC1=O -0.00308%
C[C@@H]1CN([C@H](C)CO)C(=O)Cc2cc(NC(=O)c3ccncc3)ccc2O[C@H]1CN(C)S(=O)(=O)c1cccs1 0.361%
COc1ccc(CN(C)C[C@@H]2OCCCC[C@@H](C)Oc3ccc(NS(=O)(=O)c4ccc(C)cc4)cc3C(=O)N([C@@H](C)CO)C[C@H]2C)cc1 0.1%
Cc1noc(C)c1S(=O)(=O)Nc1ccc2c(c1)C(=O)N([C@H](C)CO)C[C@H](C)[C@H](CN(C)C(=O)NC1CCCCC1)OCCCC[C@H](C)O2 -1.41%
O=C(N/N=C/[C@H](O)[C@@H](O)[C@H](O)[C@H](O)CO)c1ccccc1O -0.678%
C[C@H]1CCCCO[C@H](CN(C)C(=O)Nc2ccc3c(c2)OCO3)[C@@H](C)CN([C@@H](C)CO)C(=O)c2cc(NC(=O)Nc3ccccc3)ccc2O1 0.0515%
C[C@H]1CN([C@@H](C)CO)C(=O)c2cccc(NC(=O)Nc3ccccc3)c2O[C@@H]1CN(C)C(=O)Nc1cccc2ccccc12 -0.864%
[N-]=[N+]=NC[C@H](Cc1ccccc1)NC(=O)Nc1ccccc1 -3.77% and 0.143%
COc1ccc(S(=O)(=O)Nc2ccc3c(c2)C(=O)N([C@H](C)CO)C[C@H](C)[C@@H](CN(C)Cc2ccccc2)OCCCC[C@@H](C)O3)cc1 0.258%
Cc1cccc(S(=O)(=O)N(C)C[C@H]2OCc3cnnn3CCCC(=O)N([C@@H](C)CO)C[C@H]2C)c1 -0.906%
COc1ccc(S(=O)(=O)Nc2ccc3c(c2)C(=O)N([C@@H](C)CO)C[C@@H](C)[C@H](CN(C)C(=O)Nc2ccc(C(F)(F)F)cc2)OCCCC[C@@H](C)O3)cc1 -0.653%
C[C@@H]1CCCCO[C@@H](CN(C)S(=O)(=O)c2ccccc2)[C@H](C)CN([C@H](C)CO)C(=O)c2cc(NC(=O)Nc3ccc4c(c3)OCO4)ccc2O1 -1.23%
C[C@H]1CN([C@@H](C)CO)C(=O)c2cc(N(C)C)ccc2O[C@@H]1CN(C)S(=O)(=O)c1ccc(Cl)cc1 -0.761%
C[C@H]1CCCCO[C@@H](CN(C)S(=O)(=O)c2ccc(Cl)cc2)[C@@H](C)CN([C@@H](C)CO)C(=O)c2cc(NS(=O)(=O)c3cn(C)cn3)ccc2O1 -0.712%
C[C@@H]1CN([C@H](C)CO)C(=O)c2cc(NS(=O)(=O)c3ccc(F)cc3)ccc2O[C@@H]1CN(C)S(C)(=O)=O -0.125%
COc1ccc(S(=O)(=O)N(C)C[C@@H]2OCCCC[C@@H](C)Oc3ccc(NC(=O)CCCN(C)C)cc3C(=O)N([C@@H](C)CO)C[C@@H]2C)cc1 0.265%
COc1ccc(S(=O)(=O)Nc2ccc3c(c2)C(=O)N([C@H](C)CO)C[C@@H](C)[C@H](CN(C)S(=O)(=O)c2ccc(Cl)cc2)OCCCC[C@@H](C)O3)cc1 -1.08%
C[C@@H]1CCCCO[C@@H](CN(C)Cc2ccc(C(F)(F)F)cc2)[C@H](C)CN([C@H](C)CO)C(=O)c2cc(NS(=O)(=O)c3ccc(F)cc3)ccc2O1 -0.24%
COc1ccc(NC(=O)Nc2ccc3c(c2)C(=O)N([C@H](C)CO)C[C@H](C)[C@@H](CN(C)Cc2ccccc2)OCCCC[C@H](C)O3)cc1 0.0689%
C[C@@H]1CCCCO[C@H](CN(C)C(=O)Nc2cccc3ccccc23)[C@@H](C)CN([C@@H](C)CO)C(=O)c2cc(NC(=O)Nc3ccc(F)cc3)ccc2O1 0.273%
Cc1noc(C)c1NC(=O)N(C)C[C@@H]1Oc2c(NC(=O)CCCCCC(=O)Nc3ccccc3N)cccc2C(=O)N([C@H](C)CO)C[C@@H]1C 1.76%
C[C@H](CO)N1C[C@H](C)[C@H](CN(C)Cc2ccccc2)OCCCC[C@H](C)Oc2ccc(NC(=O)Cc3ccccc3)cc2C1=O -0.193%
C[C@@H]1CN([C@@H](C)CO)C(=O)c2cccc(NC(=O)CCCCCC(=O)Nc3ccccc3N)c2O[C@H]1CN(C)C(=O)Nc1ccccc1 0.335%
Cc1noc(C)c1S(=O)(=O)N(C)C[C@H]1OCCCC[C@H](C)Oc2ccc(NC(=O)c3ccccc3)cc2C(=O)N([C@@H](C)CO)C[C@H]1C -0.984%
C[C@@H]1CN([C@H](C)CO)C(=O)c2cc(NC(=O)CCCN(C)C)ccc2O[C@H]1CN(C)S(=O)(=O)c1ccc(Cl)cc1 -1.33%
C[C@@H]1CCCCO[C@H](CN(C)C(=O)CCCN(C)C)[C@H](C)CN([C@@H](C)CO)C(=O)c2cc(NS(=O)(=O)c3ccc(Cl)cc3)ccc2O1 0.532%
COc1ccc(NC(=O)Nc2ccc3c(c2)CC(=O)N([C@@H](C)CO)C[C@@H](C)[C@H](CN(C)C(=O)NC2CCCCC2)O3)cc1 -1.36%
COc1ccc(S(=O)(=O)N(C)C[C@H]2Oc3c(NS(=O)(=O)c4ccc(F)cc4)cccc3C(=O)N([C@H](C)CO)C[C@H]2C)cc1 -0.361%
COC(=O)CCCCCCC(=O)N/N=C/c1ccc(I)cc1 0.387%
C[C@@H]1CN([C@H](C)CO)C(=O)c2cc(NC(=O)Nc3ccc(C(F)(F)F)cc3)ccc2O[C@@H](C)CCCCO[C@@H]1CN(C)Cc1ccc(C(F)(F)F)cc1 0.82%
